Results published in ChEMBL document CHEMBL2311383, “Discovery of piperazin-1-ylpyridazine-based potent and selective stearoyl-CoA desaturase-1 inhibitors for the treatment of obesity and metabolic syndrome” (J Med Chem, 2013).
Active and inactive are the calls of the source. The rule behind the calls is not given here.

How the values were obtained:
[1] = target: Acyl-CoA (8-3)-desaturase (Rattus norvegicus) (UniProt Q920R3); test: Inhibition of delta5 desaturase in Sprague-Dawley rat liver microsome at 10 uM; type: microsomes
Sequence of Acyl-CoA (8-3)-desaturase (Rattus norvegicus) (Q920R3 whole entry, looked up): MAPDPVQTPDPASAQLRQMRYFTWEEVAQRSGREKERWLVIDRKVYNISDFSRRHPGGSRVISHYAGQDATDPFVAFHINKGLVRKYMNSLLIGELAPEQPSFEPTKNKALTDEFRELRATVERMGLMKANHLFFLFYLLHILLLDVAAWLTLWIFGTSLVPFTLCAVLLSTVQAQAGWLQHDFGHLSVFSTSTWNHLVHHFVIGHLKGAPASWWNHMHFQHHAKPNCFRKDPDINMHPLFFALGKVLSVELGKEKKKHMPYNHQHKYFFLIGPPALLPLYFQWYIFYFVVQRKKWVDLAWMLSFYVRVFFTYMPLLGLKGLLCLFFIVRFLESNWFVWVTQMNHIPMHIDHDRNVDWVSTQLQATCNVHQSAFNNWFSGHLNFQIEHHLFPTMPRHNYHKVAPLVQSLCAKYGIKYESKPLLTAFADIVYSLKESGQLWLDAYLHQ

[2] = Clearance in Lewis rat at 1 mg/kg, iv; type: ADME, organism-based; parameters: dose 1 mg/kg, route intravenous; conditions: in vivo
In short: (§1)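 Lewis rats, IV 3 mg/kg and PO 10 mg/kg unless otherwise stated (some at PO 5 mg/kg, IV 1 mg/kg, or IV 1/PO 2 mg/kg). At least two rats IV, three rats PO, averaged. Plasma t1/2 (h), AUC 0–∞ (μM·h), Vss (L/kg), clearance ((L/h)/kg), Cmax (μM), Tmax (h), oral bioavailability (%).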

[3] = AUC (0 to infinity) in Lewis rat at 1 mg/kg, iv; type: ADME, organism-based; parameters: time infinity, dose 1 mg/kg, route intravenous; conditions: plasma; in short: as §1
[4] = Volume of distribution at steady state in Lewis rat at 1 mg/kg, iv; type: ADME, organism-based; parameters: dose 1 mg/kg, route intravenous; conditions: in vivo, read-out: Vdss; in short: as §1
[5] = Half life in Lewis rat at 1 mg/kg, iv; type: ADME, organism-based; parameters: dose 1 mg/kg, route intravenous; conditions: in vivo; in short: as §1
[6] = Oral bioavailability in Lewis rat at 2 mg/kg; type: ADME, organism-based; conditions: in vivo; in short: as §1
[7] = AUC (0 to infinity) in Lewis rat at 2 mg/kg, po; type: ADME, organism-based; parameters: time infinity, dose 2 mg/kg, route oral; conditions: plasma; in short: as §1
[8] = Tmax in Lewis rat at 2 mg/kg, po; type: ADME, organism-based; parameters: dose 2 mg/kg, route oral; conditions: in vivo; in short: as §1
[9] = Cmax in Lewis rat at 2 mg/kg, po; type: ADME, organism-based; parameters: dose 2 mg/kg, route oral; conditions: in vivo; in short: as §1
[10] = test system: Rattus norvegicus; test: In vivo inhibition of SCD1 in Lewis rat liver microsome at 15 mg/kg, ip administered qd for 2 days; type: functional; conditions: 48 h, route intraperitoneal
In short: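 Lewis rats fed high-carbohydrate diet for one week, fasted 4 h, then dosed orally (0.1–1 mg/kg in 0.2% Tween 20/1% CMC; n = 4), killed 4 h later; ip arm 15 mg/kg once daily for two days. Liver microsomes prepared, SCD1 activity measured by tritiated water release from [9,10-3H]stearoyl-CoA. Mean ± SD of at least four rats.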

[11] = Apparent permeability from basolateral to apical side in human Caco2 cells; type: ADME, cell-based; conditions: Caco-2
In short: (§2)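 Caco-2 monolayers; apparent permeability a-to-b and b-to-a reported in 10⁻⁶ cm/s.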

[12] = Metabolic stability in rat liver microsome after 30 mins by LC/MS/MS analysis; type: ADME; conditions: liver microsomes, read-out: Stability
In short: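 Compound incubated 30 min with rat liver microsomes; percent parent remaining by LC/MS/MS.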

[13] = Apparent permeability from apical to basolateral side in human Caco2 cells; type: ADME, cell-based; conditions: Caco-2; in short: as §2
[14] = target: Acyl-CoA 6-desaturase (Rattus norvegicus) (UniProt Q9Z122); test: Inhibition of delta6 desaturase in Sprague-Dawley rat liver microsome using cis,cis-9,12-octadecadienoic acid substrate at 10 uM
Sequence of Acyl-CoA 6-desaturase (Rattus norvegicus) (Q9Z122 whole entry, looked up): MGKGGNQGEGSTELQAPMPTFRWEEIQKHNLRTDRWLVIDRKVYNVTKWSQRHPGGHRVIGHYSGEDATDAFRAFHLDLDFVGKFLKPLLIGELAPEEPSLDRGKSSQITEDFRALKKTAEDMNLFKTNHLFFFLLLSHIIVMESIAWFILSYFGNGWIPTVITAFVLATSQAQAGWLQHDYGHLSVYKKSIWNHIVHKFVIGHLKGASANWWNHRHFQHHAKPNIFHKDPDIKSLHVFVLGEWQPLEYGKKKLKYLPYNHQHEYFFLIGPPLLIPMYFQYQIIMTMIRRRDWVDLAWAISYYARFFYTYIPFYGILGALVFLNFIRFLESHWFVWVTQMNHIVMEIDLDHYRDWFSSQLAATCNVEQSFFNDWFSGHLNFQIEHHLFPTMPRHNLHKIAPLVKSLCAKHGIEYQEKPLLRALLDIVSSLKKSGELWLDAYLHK

[15] = target: T1, Acyl-CoA desaturase 1 (Mus musculus, UniProt P13516); test: Inhibition of SCD1 in ICR mouse liver microsome using [9,10 3H]- stearoyl-Coenzyme A substrate assessed as decreased production of tritiated water after 20 min by scintillation counting analysis
T1 sequence (P13516 whole entry): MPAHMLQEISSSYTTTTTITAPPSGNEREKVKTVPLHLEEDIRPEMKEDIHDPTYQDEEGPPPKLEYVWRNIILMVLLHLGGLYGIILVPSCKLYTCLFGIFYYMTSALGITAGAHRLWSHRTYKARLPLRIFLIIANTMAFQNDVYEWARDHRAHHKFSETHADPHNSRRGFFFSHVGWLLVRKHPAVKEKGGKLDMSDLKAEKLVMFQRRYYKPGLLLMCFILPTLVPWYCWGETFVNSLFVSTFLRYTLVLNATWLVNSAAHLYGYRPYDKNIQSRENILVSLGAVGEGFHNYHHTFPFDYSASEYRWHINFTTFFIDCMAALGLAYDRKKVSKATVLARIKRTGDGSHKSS

[16] = Oral bioavailability in Lewis rat at 10 mg/kg; type: ADME, organism-based; conditions: in vivo; in short: as §1
[17] = Cmax in Lewis rat at 10 mg/kg, po; type: ADME, organism-based; parameters: dose 10 mg/kg, route oral; conditions: in vivo; in short: as §1
[18] = Tmax in Lewis rat at 10 mg/kg, po; type: ADME, organism-based; parameters: dose 10 mg/kg, route oral; conditions: in vivo; in short: as §1
[19] = Clearance in Lewis rat at 3 mg/kg, iv; type: ADME, organism-based; parameters: dose 3 mg/kg, route intravenous; conditions: in vivo; in short: as §1
[20] = Volume of distribution at steady state in Lewis rat at 3 mg/kg, iv; type: ADME, organism-based; parameters: dose 3 mg/kg, route intravenous; conditions: in vivo, read-out: Vdss; in short: as §1
[21] = Half life in Lewis rat at 3 mg/kg, iv; type: ADME, organism-based; parameters: dose 3 mg/kg, route intravenous; conditions: in vivo; in short: as §1
[22] = target: T2, Stearoyl-CoA desaturase (Homo sapiens, UniProt O00767); test: Inhibition of SCD1 in human HepG2 cells using [14C]-stearate substrate assessed as decreased production of [14C]-oleic acid after 24 hrs; type: cell-based
T2 sequence (O00767 whole entry): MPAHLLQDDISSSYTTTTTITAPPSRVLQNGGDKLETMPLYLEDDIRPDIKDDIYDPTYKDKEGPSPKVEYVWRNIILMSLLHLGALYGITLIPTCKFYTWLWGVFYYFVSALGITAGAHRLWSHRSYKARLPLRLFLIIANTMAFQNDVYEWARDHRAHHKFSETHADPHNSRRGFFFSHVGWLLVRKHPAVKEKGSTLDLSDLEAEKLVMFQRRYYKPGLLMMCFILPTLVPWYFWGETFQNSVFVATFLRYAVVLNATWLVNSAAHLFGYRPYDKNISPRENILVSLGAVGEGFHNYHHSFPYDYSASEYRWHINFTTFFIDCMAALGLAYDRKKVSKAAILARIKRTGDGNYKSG

[23] = Protein binding in plasma (unknown origin); type: ADME, cell-free; conditions: read-out: PPB (converted)
[24] = target: CYP2D6 (Homo sapiens, UniProt P10635); test: Inhibition of CYP2D6 (unknown origin) at 10 uM; type: ADME
Sequence of CYP2D6 (P10635 whole entry): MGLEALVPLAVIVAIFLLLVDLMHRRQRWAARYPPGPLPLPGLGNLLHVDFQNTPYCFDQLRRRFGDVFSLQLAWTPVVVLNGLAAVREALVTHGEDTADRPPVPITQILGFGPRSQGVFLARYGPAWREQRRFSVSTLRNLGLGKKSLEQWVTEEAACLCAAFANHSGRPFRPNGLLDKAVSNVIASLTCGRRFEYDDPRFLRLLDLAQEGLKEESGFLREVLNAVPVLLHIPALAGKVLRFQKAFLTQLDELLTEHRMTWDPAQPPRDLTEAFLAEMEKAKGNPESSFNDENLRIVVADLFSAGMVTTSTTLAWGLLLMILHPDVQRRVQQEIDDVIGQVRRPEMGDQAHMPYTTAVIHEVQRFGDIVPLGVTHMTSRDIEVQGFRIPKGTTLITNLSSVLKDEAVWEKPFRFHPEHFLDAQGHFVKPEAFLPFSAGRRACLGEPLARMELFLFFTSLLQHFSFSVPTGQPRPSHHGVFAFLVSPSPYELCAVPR

[25] = target: CYP2C19 (Homo sapiens, UniProt P33261); test: Inhibition of CYP2C19 (unknown origin) at 10 uM; type: ADME
Sequence of CYP2C19 (P33261 whole entry): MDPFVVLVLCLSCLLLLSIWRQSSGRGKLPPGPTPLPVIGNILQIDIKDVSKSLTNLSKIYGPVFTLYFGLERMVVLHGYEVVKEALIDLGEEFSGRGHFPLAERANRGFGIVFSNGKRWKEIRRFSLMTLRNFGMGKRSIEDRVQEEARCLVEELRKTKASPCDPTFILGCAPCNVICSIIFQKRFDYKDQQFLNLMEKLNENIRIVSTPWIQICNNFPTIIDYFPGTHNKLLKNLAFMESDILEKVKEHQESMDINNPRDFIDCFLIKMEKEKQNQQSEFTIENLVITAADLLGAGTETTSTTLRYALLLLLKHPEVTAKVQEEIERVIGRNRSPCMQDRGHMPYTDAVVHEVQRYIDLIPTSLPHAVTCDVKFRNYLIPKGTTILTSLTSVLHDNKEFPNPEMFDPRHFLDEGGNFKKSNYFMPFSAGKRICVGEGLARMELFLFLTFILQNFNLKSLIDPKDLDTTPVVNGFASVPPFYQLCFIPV

[26] = target: CYP2C9 (Homo sapiens, UniProt P11712); test: Inhibition of CYP2C9 (unknown origin) at 10 uM; type: ADME
Sequence of CYP2C9 (P11712 whole entry): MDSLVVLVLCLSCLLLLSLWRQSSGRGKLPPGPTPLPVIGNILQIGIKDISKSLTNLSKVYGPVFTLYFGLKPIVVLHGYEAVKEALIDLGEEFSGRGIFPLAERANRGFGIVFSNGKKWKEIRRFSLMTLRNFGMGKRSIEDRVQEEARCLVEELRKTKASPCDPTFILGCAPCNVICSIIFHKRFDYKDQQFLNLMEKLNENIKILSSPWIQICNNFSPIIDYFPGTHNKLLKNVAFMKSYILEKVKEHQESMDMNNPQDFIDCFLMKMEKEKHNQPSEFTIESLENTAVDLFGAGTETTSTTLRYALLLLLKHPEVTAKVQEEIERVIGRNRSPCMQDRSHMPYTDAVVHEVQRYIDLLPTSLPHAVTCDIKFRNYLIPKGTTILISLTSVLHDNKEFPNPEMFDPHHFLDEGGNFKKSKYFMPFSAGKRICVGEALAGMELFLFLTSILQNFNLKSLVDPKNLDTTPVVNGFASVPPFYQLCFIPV

[27] = target: CYP3A4 (Homo sapiens, UniProt P08684); test: Inhibition of CYP3A4 (unknown origin) at 10 uM; type: ADME
Sequence of CYP3A4 (P08684 whole entry): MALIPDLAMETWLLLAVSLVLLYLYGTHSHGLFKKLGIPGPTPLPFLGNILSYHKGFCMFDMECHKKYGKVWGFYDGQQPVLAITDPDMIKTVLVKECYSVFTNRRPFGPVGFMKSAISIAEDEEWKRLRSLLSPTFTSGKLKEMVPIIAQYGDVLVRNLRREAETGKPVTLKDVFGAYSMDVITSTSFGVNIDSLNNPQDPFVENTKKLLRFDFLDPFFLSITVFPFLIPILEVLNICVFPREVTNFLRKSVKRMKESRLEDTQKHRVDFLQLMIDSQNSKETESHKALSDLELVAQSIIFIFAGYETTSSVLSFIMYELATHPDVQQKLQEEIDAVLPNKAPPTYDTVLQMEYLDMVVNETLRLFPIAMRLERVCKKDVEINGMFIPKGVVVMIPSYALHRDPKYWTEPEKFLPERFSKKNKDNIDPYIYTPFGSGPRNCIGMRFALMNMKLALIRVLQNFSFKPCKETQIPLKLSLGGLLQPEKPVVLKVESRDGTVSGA

**Q.** For O=C(Nc1nc2ccccc2[nH]1)c1ccc(N2CCN(C(=O)c3ccccc3C(F)(F)F)CC2)nn1, which inhibition [1] is on record?
**A.** inactive

**Q.** What about the clearance [2] of the same compound?
**A.** 21.7 mL/min/kg

**Q.** What about the AUC(0-inf) [3] of the same compound?
**A.** 1.6 µM·h

**Q.** What about the Vd [4] of the same compound?
**A.** 1.8 L/kg

**Q.** And the half-life [5]?
**A.** 66 min

**Q.** What about the bioavailability [6] of the same compound?
**A.** 19%

**Q.** And the AUC(0-inf) [7]?
**A.** 0.6 µM·h

**Q.** What about the Tmax [8] of the same compound?
**A.** 30 min

**Q.** And the Cmax [9]?
**A.** 70 nM

**Q.** And the inhibition in vivo at 15 mg/kg [10]?
**A.** < 30%

**Q.** And the Papp B→A [11]?
**A.** 23 ×10⁻⁶ cm/s

**Q.** What about the remaining at 0.5 h [12] of the same compound?
**A.** 92%

**Q.** And the Papp A→B [13]?
**A.** 25 ×10⁻⁶ cm/s

**Q.** And the inhibition [14]?
**A.** inactive

**Q.** What about the IC50 [15] of the same compound?
**A.** 11 nM

**Q.** With O=C(CNC(=O)c1ccc(N2CCN(C(=O)c3ccccc3C(F)(F)F)CC2)nn1)c1ccccc1 as the compound, how does the inhibition [1] read?
**A.** inactive

**Q.** What about the bioavailability [16] of the same compound?
**A.** 42%

**Q.** And the Cmax [17]?
**A.** 1900 nM

**Q.** And the Tmax [18]?
**A.** 3.3 h

**Q.** And the clearance [19]?
**A.** 4.67 mL/min/kg

**Q.** And the Vd [20]?
**A.** 0.7 L/kg

**Q.** What about the half-life [21] of the same compound?
**A.** 108 min

**Q.** What about the inhibition in vivo at 15 mg/kg [10] of the same compound?
**A.** > 60%

**Q.** And the Papp B→A [11]?
**A.** 23 ×10⁻⁶ cm/s

**Q.** And the remaining at 0.5 h [12]?
**A.** 63%

**Q.** What about the Papp A→B [13] of the same compound?
**A.** 22 ×10⁻⁶ cm/s

**Q.** What about the inhibition [14] of the same compound?
**A.** inactive

**Q.** And the IC50 [15]?
**A.** 42 nM

**Q.** Which inhibition [1] does the source give for Cc1cc(C(=O)N2CCN(c3ccc(C(=O)NCCC4CC4)nn3)CC2)c(C(F)(F)F)o1 here?
**A.** inactive

**Q.** And the inhibition in vivo at 15 mg/kg [10]?
**A.** < 30%

**Q.** And the Papp B→A [11]?
**A.** 21 ×10⁻⁶ cm/s

**Q.** What about the remaining at 0.5 h [12] of the same compound?
**A.** 36%

**Q.** And the Papp A→B [13]?
**A.** 21 ×10⁻⁶ cm/s

**Q.** And the IC50 [22]?
**A.** 62 nM

**Q.** What about the inhibition [14] of the same compound?
**A.** inactive

**Q.** What about the IC50 [15] of the same compound?
**A.** 72 nM

**Q.** Which inhibition in vivo at 15 mg/kg [10] does the source give for CC(C)CCNC(=O)c1ccc(N2CCN(C(=O)c3ccccc3C(F)(F)F)CC2)nn1 here?
**A.** 40%

**Q.** And the remaining at 0.5 h [12]?
**A.** 57%

**Q.** And the fraction unbound [23]?
**A.** 0.22

**Q.** What about the Papp A→B [13] of the same compound?
**A.** 25 ×10⁻⁶ cm/s

**Q.** And the inhibition at 10 µM [24]?
**A.** < 50%

**Q.** And the inhibition at 10 µM [25]?
**A.** < 50%

**Q.** And the inhibition at 10 µM [26]?
**A.** < 50%

**Q.** And the inhibition at 10 µM [27]?
**A.** < 50%

**Q.** And the IC50 [15]?
**A.** 26 nM
